A word on the ILS: it is the gain in survival time of treated over control animals, in per cent. Low values mean a small benefit in survival, high ones a large benefit in survival. As usually defined, the MTD is the highest dose tested that stayed within the study's limit of toxicity.

Here are results for three compounds from ChEMBL document CHEMBL1123113, “"Reverse" and "symmetrical" analogues of actinomycin D: metabolic activation and in vitro and in vivo tumor growth inhibitory activities” (J Med Chem, 1985).

Series [1] deals with Mus musculus. Description: Antitumor activity against B16 melanoma in terms of median survival time of mice at an optimal dose of 300 ug/kg administered ip. The class given is functional.
Series [2] relates to Mus musculus. In words: Antitumor activity against P388 leukemia cells in terms of median survival time of mice at an optimal dose of 450 ug/kg administered ip. The class given is functional.
Series [3] deals with Mus musculus. In words: In vivo antitumor activity was determined against P388 leukemia mice as number of mice survived after administration of 450 ug/Kg dose of compound; Value represented as no of survivors/ treated = 3/8. The class given is functional.
For series [4], the species on record is Rattus norvegicus. In words: (§1) Compound tested for adrenochrome formation in rat hepatic mycrosomal incubation. In kind it is functional. In short, it runs like this:
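Superoxide read as adrenochrome from epinephrine (in 0.01 N HCl) with phenobarbital-induced rat liver microsomes (300 µg) at 37 °C; NADPH 0.4 mM added to sample cuvette after 1 min. Rate at 480 nm (ε 4.02 mM-1 cm-1); drug ≤100 µM in 150 mM KCl-50 mM Tris pH 7.4; % stimulation over basal rate; triplicate, mean ± standard error.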

Series [5] is filed under the species Mus musculus. In words: Antitumor activity against B16 melanoma in terms of percentage increase in life span in mice after 65 days. In kind it is functional.
Series [6] deals with Mus musculus. In words: Antitumor activity against P388 leukemia cells in terms of percentage increase in life span in mice at an optimal dose of 450 ug/kg administered ip. In kind it is functional.
For series [7], the species on record is Rattus norvegicus. Description: (§2) Compound tested for NADPH oxidation in rat hepatic mycrosomal incubation. In kind it is functional. Summed up: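 Phenobarbital-induced rat liver microsomes (300 µg), 37 °C, no epinephrine; NADPH 0.4 mM added to sample cuvette only. A340 followed; % oxidation = (1 − A340/A'340)×100 vs cuvette not activated by microsomes; % stimulation = (drug rate − basal rate)/basal rate ×100. Drugs in 150 mM KCl-50 mM Tris pH 7.4; triplicate analyses, mean ± standard error.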

The test system of a further series is CCRF-CEM. In words: Inhibitory dose required for the inhibition of human lymphoblastic leukemia cells(CCRF-CEM). The class given is functional. The note with it: read-out: ID50 (the source's name).
The test system of series [8] is Mus musculus. Description: In vivo antitumor activity was determined against B16 melanoma in mice as number of mice survived after administration of 300 ug/Kg dose of compound; Value represented as no of survivors/ treated = 3/9. The class given is functional.
Series [9] deals with Mus musculus. In words: Antitumor activity against P388 leukemia cells in terms of percentage increase in life span in mice at an optimal dose of 375 ug/kg administered ip. The class given is functional.
The subject of series [10] is Mus musculus. In words: Antitumor activity against P388 leukemia cells in terms of median survival time of mice at an optimal dose of 375 ug/kg administered ip. The class given is functional.
Series [11] has as its system Mus musculus. Description: Antitumor activity against B16 melanoma in terms of percentage increase in life span in mice at an optimal dose of 300 ug/kg administered ip. In kind it is functional.
The test system of series [12] is Mus musculus. In words: In vivo antitumor activity was determined against B16 melanoma in mice as number of mice survived after administration of 300 ug/Kg dose of compound; Value represented as no of survivors/ treated = 5/9. In kind it is functional.
The test system of series [13] is Mus musculus. Description: In vivo antitumor activity was determined against P388 leukemia mice as number of mice survived after administration of 375 ug/Kg dose of compound; Value represented as no of survivors/ treated = 4/8. The class given is functional.
Series [14] is filed under the species Mus musculus. Description: Dose providing an increase in the life span of 45% over control in P388 tumor bearing mice. In kind it is functional. As to conditions: read-out: MED. In short, it runs like this:
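MED is the ip dose in mg/kg, given on days 1, 5 and 9 starting 1 day after implantation, that gives a 45% increase in life span over control in P388-bearing mice. It was derived from plotted log-dose response data.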

Series [15] concerns Mus musculus. In words: In vivo antitumor activity was determined against P388 leukemia mice as number of mice survived after administration of 300 ug/Kg dose of compound; Value represented as no of survivors/ treated = 0/8. The class given is functional.
Series [16] can be described thus: Minimum tolerated dose is the lethal dose for 10% normal mice for deaths during 21 days. In kind it is ADME, organism-based. The note with it: mouse, in vivo. Summed up:
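Tumor-free male BDF1 mice (18–22 g) received a broad dose range ip in 5% dimethyl sulfoxide-saline on days 1, 5 and 9. Deaths were recorded over 21 days. The LD10 (dose killing 10% of animals) was calculated from a plot of log-dose vs. percent mortality.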

The subject of series [17] is Mus musculus. In words: Antitumor activity against B16 melanoma in terms of median survival time of mice at an optimal dose of 250 ug/kg administered ip. The class given is functional.
Series [18] deals with Mus musculus. Description: Antitumor activity against P388 leukemia cells in terms of median survival time of mice at an optimal dose of 300 ug/kg administered ip. The class given is functional.
For series [19], the species on record is Rattus norvegicus. The series is described as §1. In kind it is functional. Summed up:
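Adrenochrome assay for superoxide: epinephrine in 0.01 N HCl plus 300 µg of phenobarbital-induced rat liver microsomes at 37 °C. NADPH 0.4 mM was added to the sample side 1 min later, and the rate was read at 480 nm (ε 4.02 mM−1 cm−1). Drugs were at ≤100 µM, made in 150 mM KCl–50 mM Tris, pH 7.4. Percent stimulation is over basal rate, in triplicate.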
The source holds these as a separate data set.

For series [20], the species on record is Rattus norvegicus. The description is as §2. In kind it is functional. Summed up:
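Phenobarbital-induced male Sprague-Dawley rat liver microsomes were placed in both cuvettes, without epinephrine. NADPH 0.4 mM was added to the sample side only, and absorbance was read at 340 nm. Percent stimulation = (drug rate − basal)/basal × 100. Values are the average ± standard errors of triplicates.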
This is another data set of the same source.

In series [21] the test system is Mus musculus. In words: In vivo antitumor activity was determined against B16 melanoma mice as number of mice survived after administration of 250 ug/Kg dose of compound; Value represented as no of survivors/ treated = 2/9. In kind it is functional.
Series [22] deals with Mus musculus. Description: Antitumor activity against P388 leukemia cells in terms of percentage increase in life span in mice at an optimal dose of 300 ug/kg administered ip. In kind it is functional.
Series [23] has as its system P388. In words: Inhibition of DNA synthesis was measured as the concentration required to cause 50% reduction (in 1h) in methyl [3H]thymidine incorporation into acid precipitable material using P388 cells. The class given is functional. The note with it: Mus musculus, read-out: ID50 (the source's name). In short, it runs like this: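 P388 cells were exposed for 1 h. IC50 (µM) was taken as 50% reduction of methyl-[3H]thymidine (DNA) or 2-[14C]uridine (RNA) incorporation into acid-precipitable material. The ratio is IC50 DNA divided by IC50 RNA.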
(In general: Dividing cells build labelled thymidine or BrdU into new DNA.)

A short description of series [24]: Therapeutic index ([…]) value of the compound. The note with it: read-out: TI. Summed up: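 MED is the dose giving a 45% increase in life span over control in male BDF1 mice implanted ip with 10^6 P388 cells and treated ip on days 1, 5 and 9. MTD is the 21-day LD10 in tumor-free male BDF1 mice (18–22 g), dosed ip on the same days. Both values come from plotted log-dose response data.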

The subject of series [25] is P388. Description: Inhibition of RNA synthesis was measured as the concentration required to cause 50% reduction (in 1h) in 2-[14C]uridine incorporation into acid precipitable material using P388 cells. As to conditions: Mus musculus, P388, 1 h; read-out: ID50 (the source's name). The class given is functional.

Several values for one entry are separate records, joined by “and”; a condition that tells them apart may be missing. Equal entries are not always repeated.

For the compound `Cc1nc2c(C(=O)N[C@@H]3C(=O)N[C@H](C(C)C)C(=O)N4CCC[C@H]4C(=O)N(C)CC(=O)N(C)[C@@H](C(C)C)C(=O)O[C@@H]3C)c3nc4c(C(=O)N[C@@H]5C(=O)N[C@H](C(C)C)C(=O)N6CCC[C@H]6C(=O)N(C)CC(=O)N(C)[C@@H](C(C)C)C(=O)O[C@@H]5C)c(N)c(=O)c(C)c-4oc3c(C)c2o1`, the MST with Mus musculus [1] came to 55 days; in the series with Mus musculus [2], 42.5 days. Also, the Survivors in the series on Mus musculus [3] and in the series with Mus musculus [8] was 3 in each case. Besides, in the series filed under Rattus norvegicus [4], the adrenochrome formation is 6.04 nM min-1 (mg of protein)-1. The compound further returned an ILS in the series listed under Mus musculus [5] of 90%. Besides, the ILS at 0.45 mg/kg with Mus musculus [6] worked out at 277%. For the same compound, the NADPH oxidation in the series filed under Rattus norvegicus [7] was 21.3 nM min-1 (mg of protein)-1. The IC50 with CCRF-CEM was 110 nM.
Consider `Cc1c2oc3c(C)c4oc(-c5ccccc5)nc4c(C(=O)N[C@@H]4C(=O)N[C@H](C(C)C)C(=O)N5CCC[C@H]5C(=O)N(C)CC(=O)N(C)[C@@H](C(C)C)C(=O)O[C@@H]4C)c3nc-2c(C(=O)N[C@@H]2C(=O)N[C@H](C(C)C)C(=O)N3CCC[C@H]3C(=O)N(C)CC(=O)N(C)[C@@H](C(C)C)C(=O)O[C@@H]2C)c(N)c1=O`, for which the MST was 59 days in the series on Mus musculus [1] and 52 days in the series on Mus musculus [10]. In the series on Mus musculus [9], this compound showed an ILS at 0.375 mg/kg of 382%. In the series on Mus musculus [11], the increase in life span (ILS) at 0.3 mg/kg was 103%. Moreover, in the series on CCRF-CEM, the IC50 turned out to be 30 nM. Further, the Survivors in the series on Mus musculus [12] came out at 5; in the series with Mus musculus [13] it was 4. In addition, in the series filed under Mus musculus [14], the minimal effective dose is 0.03 mg/kg.
Regarding `Cc1c2oc3c(C)ccc(C(=O)N[C@@H]4C(=O)N[C@H](C(C)C)C(=O)N5CCC[C@H]5C(=O)NCC(=O)N[C@@H](C(C)C)C(=O)O[C@@H]4C)c3nc-2c(C(=O)N[C@@H]2C(=O)N[C@H](C(C)C)C(=O)N3CCC[C@H]3C(=O)NCC(=O)N[C@@H](C(C)C)C(=O)O[C@@H]2C)c(N)c1=O` [ACTINOMYCITIN], the Survivors is given as 0 in the series on Mus musculus [15] and 2 with Mus musculus [21]. For the same compound, the MTD at 504 h in series [16] is 0.25 mg/kg. In addition, the MST in the series on Mus musculus [17] stood at 43 range; in the series with Mus musculus [18] it was 26 days. In addition, the adrenochrome formation in the series filed under Rattus norvegicus [19] was 2.11 nM min-1 (mg of protein)-1 and 2.29 nM min-1 (mg of protein)-1. Besides, the NADPH oxidation in the series listed under Rattus norvegicus [20] is 9.11 nM min-1 (mg of protein)-1 and 10.01 nM min-1 (mg of protein)-1. This compound came in with an ILS in the series filed under Mus musculus [5] of 48%. The compound also came in with an increase in life span (ILS) at 0.3 mg/kg in the series on Mus musculus [22] of 136%. In addition, the IC50 stood at 1.12 nM with P388 [23], 50 nM in the series with CCRF-CEM and 0.05 nM in the series with P388 [25]. For the same compound, the minimal effective dose in the series filed under Mus musculus [14] was 0.0625 mg/kg. For the same compound, in series [24], the selectivity ratio came out at 4.
